Laboratory results as given in ChEMBL document CHEMBL1147539, “Synthesis and biological evaluation of novel, selective, nonsteroidal glucocorticoid receptor antagonists” (Bioorg Med Chem Lett, 2004).

Tests used:
[1] = target: T1, Mineralocorticoid receptor (Homo sapiens, UniProt P08235); test: Displacement of [3H]aldosterone from human Mineralocorticoid receptor
T1 sequence (P08235 whole entry): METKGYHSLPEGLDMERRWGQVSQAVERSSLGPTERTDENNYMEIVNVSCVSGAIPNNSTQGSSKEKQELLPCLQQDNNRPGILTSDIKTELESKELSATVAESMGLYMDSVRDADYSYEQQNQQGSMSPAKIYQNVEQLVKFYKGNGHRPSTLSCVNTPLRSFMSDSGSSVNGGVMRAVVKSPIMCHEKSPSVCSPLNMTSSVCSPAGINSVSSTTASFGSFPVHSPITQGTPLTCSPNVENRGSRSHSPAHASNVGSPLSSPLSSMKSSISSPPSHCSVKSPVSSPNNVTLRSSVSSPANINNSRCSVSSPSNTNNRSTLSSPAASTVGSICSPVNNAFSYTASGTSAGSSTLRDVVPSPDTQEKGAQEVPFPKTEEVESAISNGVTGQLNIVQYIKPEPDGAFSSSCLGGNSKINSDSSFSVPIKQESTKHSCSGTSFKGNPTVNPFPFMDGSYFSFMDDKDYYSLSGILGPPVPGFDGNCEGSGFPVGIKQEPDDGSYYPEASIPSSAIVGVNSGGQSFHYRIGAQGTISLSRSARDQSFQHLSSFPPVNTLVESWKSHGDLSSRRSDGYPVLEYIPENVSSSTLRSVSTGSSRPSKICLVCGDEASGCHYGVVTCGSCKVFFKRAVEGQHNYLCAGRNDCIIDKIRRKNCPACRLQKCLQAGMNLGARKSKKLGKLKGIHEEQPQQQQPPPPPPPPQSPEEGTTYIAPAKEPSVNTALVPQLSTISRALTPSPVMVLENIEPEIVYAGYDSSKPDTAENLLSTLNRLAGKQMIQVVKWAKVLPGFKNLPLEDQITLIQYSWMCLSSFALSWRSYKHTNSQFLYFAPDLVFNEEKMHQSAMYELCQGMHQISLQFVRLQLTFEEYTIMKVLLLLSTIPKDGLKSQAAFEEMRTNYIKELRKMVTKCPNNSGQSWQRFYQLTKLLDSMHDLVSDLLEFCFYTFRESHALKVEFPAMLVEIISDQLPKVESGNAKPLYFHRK
Summary of the method: (§1)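 Human steroid receptor (PR, MR, AR, ERα) binding measured by radioligand displacement, with IC50s determined in duplicate. Values without a range come from a single experiment, and values with a range are geometric means of repeat experiments.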

Progesterone receptor = target: T2, Progesterone receptor (Homo sapiens, UniProt P06401); test: Displacement of [3H]progesterone from human Progesterone receptor; summary of the method: as §1
T2 sequence (P06401 whole entry): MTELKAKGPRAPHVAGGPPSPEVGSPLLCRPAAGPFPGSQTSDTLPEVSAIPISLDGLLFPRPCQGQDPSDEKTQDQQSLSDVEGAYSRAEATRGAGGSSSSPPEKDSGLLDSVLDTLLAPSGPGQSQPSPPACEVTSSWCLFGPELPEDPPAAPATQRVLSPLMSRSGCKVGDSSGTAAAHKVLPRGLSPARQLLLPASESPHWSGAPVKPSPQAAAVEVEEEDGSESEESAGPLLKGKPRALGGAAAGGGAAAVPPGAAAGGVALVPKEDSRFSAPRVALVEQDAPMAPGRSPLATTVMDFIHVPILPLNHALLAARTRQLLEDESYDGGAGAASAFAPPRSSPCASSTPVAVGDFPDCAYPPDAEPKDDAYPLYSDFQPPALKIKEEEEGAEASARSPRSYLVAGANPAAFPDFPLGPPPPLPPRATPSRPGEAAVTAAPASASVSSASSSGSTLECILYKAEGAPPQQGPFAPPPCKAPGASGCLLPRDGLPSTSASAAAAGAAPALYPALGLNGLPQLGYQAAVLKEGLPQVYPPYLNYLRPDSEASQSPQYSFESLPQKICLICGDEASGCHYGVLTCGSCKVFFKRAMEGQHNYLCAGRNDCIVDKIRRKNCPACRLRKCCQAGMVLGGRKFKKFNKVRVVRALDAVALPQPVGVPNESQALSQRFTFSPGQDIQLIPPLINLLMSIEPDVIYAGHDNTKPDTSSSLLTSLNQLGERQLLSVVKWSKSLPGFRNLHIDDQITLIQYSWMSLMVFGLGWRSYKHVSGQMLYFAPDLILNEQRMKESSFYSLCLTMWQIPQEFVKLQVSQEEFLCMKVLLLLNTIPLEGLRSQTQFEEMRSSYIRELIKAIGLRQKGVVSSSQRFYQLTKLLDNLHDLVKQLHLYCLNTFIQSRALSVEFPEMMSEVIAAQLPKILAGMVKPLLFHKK

Glucocorticoid receptor [2] = target: T3, Glucocorticoid receptor (Homo sapiens, UniProt P04150)
T3 sequence (P04150 whole entry): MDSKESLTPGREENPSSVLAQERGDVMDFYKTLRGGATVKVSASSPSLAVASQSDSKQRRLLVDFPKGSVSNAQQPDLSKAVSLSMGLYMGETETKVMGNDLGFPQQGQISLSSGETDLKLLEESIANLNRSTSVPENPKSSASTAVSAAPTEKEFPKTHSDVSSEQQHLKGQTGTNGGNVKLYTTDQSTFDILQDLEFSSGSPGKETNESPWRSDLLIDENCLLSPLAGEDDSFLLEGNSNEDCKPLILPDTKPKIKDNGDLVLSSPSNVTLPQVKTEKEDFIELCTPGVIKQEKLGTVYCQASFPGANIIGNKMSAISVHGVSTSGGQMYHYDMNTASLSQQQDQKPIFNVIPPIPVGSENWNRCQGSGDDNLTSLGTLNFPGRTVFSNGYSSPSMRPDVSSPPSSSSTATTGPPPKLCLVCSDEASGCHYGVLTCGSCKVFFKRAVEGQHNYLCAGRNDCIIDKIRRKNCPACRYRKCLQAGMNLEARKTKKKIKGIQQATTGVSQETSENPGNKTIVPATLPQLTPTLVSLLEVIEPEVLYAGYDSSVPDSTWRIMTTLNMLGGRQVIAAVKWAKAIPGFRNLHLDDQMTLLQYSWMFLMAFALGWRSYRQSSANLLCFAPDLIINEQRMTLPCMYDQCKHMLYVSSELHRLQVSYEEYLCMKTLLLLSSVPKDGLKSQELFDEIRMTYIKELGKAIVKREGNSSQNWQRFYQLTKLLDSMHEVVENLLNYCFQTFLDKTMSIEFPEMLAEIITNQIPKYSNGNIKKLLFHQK

Glucocorticoid receptor [3] = target: T3, Glucocorticoid receptor; test: Displacement of [3H]dexamethasone from human Glucocorticoid receptor (GR); Value ranges from 3-4 nM
Summary of the method: (§2)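 Binding to human GR; IC50 reported as the geometric mean of two experiments (three for some values), each run in duplicate, with the range of the experiments given.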

Glucocorticoid receptor [4] = target: T3, Glucocorticoid receptor; test: Displacement of [3H]dexamethasone from human Glucocorticoid receptor (GR); […]
Glucocorticoid receptor [5] = target: T3, Glucocorticoid receptor; test: Displacement of [3H]dexamethasone from human Glucocorticoid receptor (GR); Value ranges from 6-7 nM; summary of the method: as §2
Glucocorticoid receptor [6] = target: T3, Glucocorticoid receptor; test: Displacement of [3H]dexamethasone from human Glucocorticoid receptor (GR); Value ranges from 70-92 nM

SMILES | IC50 [1] | IC50 (Progesterone receptor) | IC50 (Glucocorticoid receptor [3]) | IC50 (Glucocorticoid receptor [4]) | IC50 (Glucocorticoid receptor [5]) | IC50 (Glucocorticoid receptor [6]) | IC50 (Glucocorticoid receptor [2])
COc1cccc2c1-c1ccc(NS(C)(=O)=O)cc1C(c1cccs1)O2 (stereo not given) | 2250 nM | 450 nM |  |  |  |  | 7 nM
COc1cccc2c1-c1ccc(NS(C)(=O)=O)cc1C(c1ccc(F)cc1)O2 (stereo not given) | 2480 nM | 1160 nM |  | 29 nM |  |  | 
CCOc1cccc2c1-c1ccc(NS(C)(=O)=O)cc1C(c1ccccc1)O2 (stereo not given) | 893 nM | 6900 nM |  |  |  | 81 nM | 

The next molecules have a lower IC50 [1] than those just listed; values first:

IC50 [1] | IC50 (Progesterone receptor) | IC50 (Glucocorticoid receptor [3]) | IC50 (Glucocorticoid receptor [4]) | IC50 (Glucocorticoid receptor [5]) | IC50 (Glucocorticoid receptor [6]) | SMILES | IC50 (Glucocorticoid receptor [2])
683 nM | 476 nM | 3 nM |  |  |  | COc1cccc2c1-c1ccc(NS(C)(=O)=O)cc1C(c1cccc(F)c1)O2 (stereo not given) | 
651 nM | 673 nM |  |  | 7 nM |  | COc1cccc2c1-c1ccc(NS(C)(=O)=O)cc1C(c1ccc(C)cc1)O2 (stereo not given) | 
